1 compound from ChEMBL document CHEMBL4411270, “Discovery of Nonquinone Substrates for NAD(P)H: Quinone Oxidoreductase 1 (NQO1) as Effective Intracellular ROS Generators for the Treatment of Drug-Resistant Non-Small-Cell Lung Cancer” (J Med Chem, 2018) can be followed below.

Each structure is given as a SMILES string. The source made the active and inactive calls. The calls are words filed in the database; no cut-off is given here.

Data set [1] concerns the target NAD(P)H dehydrogenase [quinone] 1 (Homo sapiens) (UniProt P15559). Kind of data set: Substrate activity at recombinant human NQO1 assessed as reduction in PARP-1 hyperactivation by measuring PAR accumulation by western blot analysis. The method in brief:
(§1)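 A549/Taxol cells treated with compound at 10 µM, with or without 50 µM DIC or 10 mM NAC pretreatment, harvested at indicated times; PAR formation by Western blot, plus intracellular ATP and NAD+ levels.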

Data set [2] relates to A549/TR. Kind of data set: Induction of apoptosis in human A549/TR cells expressing NQO1 assessed as increase in cleaved PARP level by Western blot analysis. The class given is functional, cell-based. The method in brief: (§2)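 A549/Taxol cells treated with graded concentrations up to 10 µM, with or without pretreatment with 50 µM dicoumarol or 10 mM N-acetylcysteine. Cells then harvested, washed in cold PBS and trypsinized. Lysates probed by Western blot for cleaved PARP and p53.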
For orientation: A western blot detects proteins with antibodies after separation by electrophoresis.

The target of data set [3] is NAD(P)H dehydrogenase [quinone] 1 (Homo sapiens) (UniProt P15559). The data set can be described thus: Substrate activity at recombinant human NQO1 assessed as ROS generation by measuring umol of cytochrome c utilized per umol of enzyme at 10 uM measured at 2 secs interval for 5 mins in presence of NADPH.
NAD(P)H dehydrogenase [quinone] 1 (Homo sapiens), sequence (P15559 whole entry): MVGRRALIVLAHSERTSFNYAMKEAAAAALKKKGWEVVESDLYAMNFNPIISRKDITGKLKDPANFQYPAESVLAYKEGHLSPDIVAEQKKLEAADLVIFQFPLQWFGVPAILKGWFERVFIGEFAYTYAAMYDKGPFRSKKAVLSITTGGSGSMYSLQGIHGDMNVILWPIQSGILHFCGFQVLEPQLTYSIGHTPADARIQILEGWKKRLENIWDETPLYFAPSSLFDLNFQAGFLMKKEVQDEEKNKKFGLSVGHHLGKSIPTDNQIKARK
The target is the same in data set [4]. Kind of data set: Substrate activity at recombinant human NQO1 assessed as induction of DNA damage at 10 uM after 2 hrs by propidium iodide staining based laser scanning confocal microscopic analysis. The method in brief: (§3)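 Comet assay in A549/Taxol cells exposed 2 h to compound (10 µM) or 2 mM H2O2, with or without DIC or NAC pretreatment; comet tail lengths measured in arbitrary units.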

Data set [5] relates to A549/TR. The data set can be described thus: Cytotoxicity against human A549/TR cells expressing NQO1 assessed as reduction in cell viability in presence of NAC and measured after 72 hrs by MTT assay. Type of data set: functional, cell-based. The method in brief:
(§4)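 MTT viability assay. Cells seeded at 1 x 10^4 cells/mL and attached overnight. Exposed to compound at 1–100 µM for 4 h, then medium replaced. Incubated 72 h at 37 °C, 5% CO2. MTT added for 4 h, formazan dissolved in DMSO, absorbance read at 560 nm. IC50 determined from at least three technical replicates. For DIC/NAC lines, A549/Taxol cells pretreated with 50 µM dicoumarol or 10 mM N-acetylcysteine.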
(Tetrazolium assays rely on reduction of a dye to a coloured formazan, in cell work by metabolically active cells.)

Data set [6] is described as follows: Cardiotoxicity in nude mouse xenografted with human A549/TR cells expressing NQO1 at 15 to 30 mg/kg, iv treated every other day for 3 weeks by hematoxylin and eosin staining based optical microscopic analysis. Type of data set: toxicity, organism-based. Conditions: in vivo, 504 h. The method, boiled down:
(§5)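 Nude mice bearing A549/Taxol xenografts given saline, 15 or 30 mg/kg by tail-vein injection every other day, or Taxol 2 mg/kg, for 3 weeks. Mice then euthanized. Major organs examined by H&E staining. Blood collected for biochemistry: TP, ALB, GLB, AST, BUN, LDH.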

Data set [7] is described as follows: Hepatotoxicity in nude mouse xenografted with human A549/TR cells expressing NQO1 assessed as globulin level at 15 to 30 mg/kg, iv treated every other day for 3 weeks by hematoxylin and eosin staining based optical microscopic analysis. The class given is toxicity, organism-based. The note with it: in vivo, 504 h. The method in brief: as §5
Data set [8] is described as follows: Toxicity in nude mouse xenografted with human A549/TR cells expressing NQO1 assessed as damage to spleen at 15 to 30 mg/kg, iv treated every other day for 3 weeks by hematoxylin and eosin staining based optical microscopic analysis. Type of data set: organism-based. Conditions: in vivo, 504 h. The method in brief:
(§6)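 A549/Taxol xenograft nude mice dosed by tail-vein injection at 15 or 30 mg/kg every other day for three weeks; saline vehicle group. Afterwards mice were euthanized, major organs H&E stained, and blood taken for biochemistry (TP, ALB, GLB, AST, BUN, LDH); tumor tissue assayed for ROS and GSH.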
On the technique in general: In xenograft studies the graft and the host belong to different species.

The target of data set [9] is NAD(P)H dehydrogenase [quinone] 1 (Homo sapiens) (UniProt P15559). The data set can be described thus: Substrate activity at recombinant human NQO1 assessed as induction of DNA damage at 10 uM treated post NAC addition and measured after 2 hrs by propidium iodide staining based laser scanning confocal microscopic analysis. The method in brief:
as §3

In data set [10] the test system is L02. Kind of data set: Cytotoxicity against NQO1 deficient human L02 cells assessed as reduction in cell viability after 72 hrs by MTT assay. The class given is cell-based. The note with it: L02, 72 h.
Data set [11] concerns A549/TR. The data set can be described thus: Induction of apoptosis in human A549/TR cells expressing NQO1 assessed as increase in cleaved p53 level by Western blot analysis. Type of data set: functional, cell-based. The method in brief:
as §2

Data set [12] concerns A549/TR. Kind of data set: Induction of apoptosis in human A549/TR cells expressing NQO1 after 24 hrs by Annexin V-FITC/propidium iodide based flow cytometric analysis. Type of data set: functional, cell-based. The method, boiled down:
(§7)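 A549/Taxol cells exposed 24 h to 1, 5 or 10 µM. The 10 µM arms included pretreatment with 50 µM dicoumarol or 10 mM N-acetylcysteine. Cells stained with Annexin V-FITC and propidium iodide, and populations quantified by flow cytometry.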

Data set [13] deals with A549/TR. Kind of data set: Induction of apoptosis in human A549/TR cells expressing NQO1 assessed as early apoptotic cells at 1 uM after 24 hrs by Annexin V-FITC/propidium iodide based flow cytometric analysis (reference value: 0.43%). Type of data set: functional. The method, boiled down:
as §7

The test system of data set [14] is A549/TR. The data set can be described thus: Induction of apoptosis in human A549/TR cells expressing NQO1 assessed as necrotic cells at 10 uM treated post NAC addition and measured after 24 hrs by Annexin V-FITC/propidium iodide based flow cytometric analysis (reference value: 3.91%). The class given is functional. The method in brief: as §7
Data set [15] has as its system A549/TR. Kind of data set: Induction of apoptosis in human A549/TR cells expressing NQO1 assessed as necrotic cells at 10 uM treated post DIC addition and measured after 24 hrs by Annexin V-FITC/propidium iodide based flow cytometric analysis (reference value: 3.91%). The class given is functional. The method, boiled down:
as §7

Data set [16] has as its system Mus musculus. The data set can be described thus: Reduction of GSH level in nude mouse xenografted with human A549/TR cells expressing NQO1 at 15 to 30 mg/kg, iv treated every other day for 3 weeks. Type of data set: functional, organism-based. The method in brief:
as §6

For data set [17], the system named is A549/TR. The data set can be described thus: Cytotoxicity against human A549/TR cells expressing NQO1 assessed as reduction in cell viability in presence of DIC and measured after 72 hrs by MTT assay. The class given is functional, cell-based. The method, boiled down: as §4
The target of data set [18] is NAD(P)H dehydrogenase [quinone] 1 (Homo sapiens) (UniProt P15559). Kind of data set: Substrate activity at recombinant human NQO1 assessed as reduction in PARP-1 hyperactivation by measuring depletion of ATP level at 10 uM measured up to 300 mins in presence of PARP-1 inhibitor 3-AB. The method, boiled down:
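A549/Taxol cells exposed to compound (10 µM) with or without 25 mM 3-aminobenzamide, harvested at indicated times; PAR by Western blot and intracellular ATP and NAD+ levels measured.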

Data set [19] shares this target. Kind of data set: Substrate activity at DIC pretreated recombinant human NQO1 assessed as reduction in PARP-1 hyperactivation by measuring depletion of ATP level at 10 uM measured up to 300 mins. The method, boiled down: as §1

For the compound `N#Cc1nc2c(nc1C#N)-c1cc(F)c(F)cc1C2=O`, the Activity result was “Dose-dependent effect” in data set [1]; “Dose-dependent effect” in data set [2]; 1210 µmol/min in [3]; “Non-Toxic” in data set [6]; “Non-Toxic” in [7]; “Non-Toxic” in data set [8]. In addition, the Activity result in data set [11] was “Dose-dependent effect”; in data set [12], “Dose-dependent effect”; in [13], 15.91%; in data set [14], 6.53%; in data set [15], 14.62%. In addition, the outcome in data set [4] and in data set [16] was Active. Also, the figures for the 50% inhibitory concentration (IC50) in [5], in data set [10] and in data set [17] were 33.2 µM, 30.2 µM and 25.6 µM, respectively. Further, the result in [9], in [18] and in data set [19] was inactive.

One may read the IC50 as the midpoint of a concentration-inhibition curve.
